# PubChem BioAssay AID588627 (Johns Hopkins Ion Channel Center, 2011)
# About 1,400 (0.45%) of roughly 310,000 compounds were called active.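 The calls were made as follows: active = calcium response B-score plate-corrected fluorescence ratio at least 3 library SD, with starting fluorescence B-score inside 5 SD; inactive = the rest.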 What follows is part of a selection rich in actives, with near analogues and random picks from the rest.
# Target: Mas-related G-protein coupled receptor member X1 (Homo sapiens) (UniProt Q96LB2)
# Assay: MrgX1 activation via calcium signaling – HEK293 cells, Fluo-4 calcium flux, primary screen (AID 588627);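 as to B-score: B-score of the peak-minus-trough calcium fluorescence change over baseline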
# Settings: Fluo-4 calcium fluorescence, agonist mode, at 10 µM; stronger effect = higher value
# Method in brief: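 System: HEK293 cells stably expressing human MrgX1 receptor; Dosing: test compound in the initial addition of three; Schedule: overnight plating, then 30 min 37 °C plus 30 min room-temperature dye loading; Detection: kinetic calcium dye fluorescence, Fluo-4 NW; Controls: per-plate positive and negative controls for Z′ factor.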
# Chain of Mas-related G-protein coupled receptor member X1 (Homo sapiens) (Q96LB2 whole entry, looked up): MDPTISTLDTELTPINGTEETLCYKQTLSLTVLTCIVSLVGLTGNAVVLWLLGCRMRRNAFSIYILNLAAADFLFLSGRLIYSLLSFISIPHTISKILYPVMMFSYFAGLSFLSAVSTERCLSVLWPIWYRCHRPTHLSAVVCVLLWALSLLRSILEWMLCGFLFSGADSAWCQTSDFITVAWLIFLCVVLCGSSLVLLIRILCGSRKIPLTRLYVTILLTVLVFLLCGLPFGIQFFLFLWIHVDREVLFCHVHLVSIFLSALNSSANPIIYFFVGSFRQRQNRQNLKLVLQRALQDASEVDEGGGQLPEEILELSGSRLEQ
row,SMILES,B-score
1,CC1CCCCN1S(=O)(=O)c1ccc(C(=O)Nc2nnc(-c3cccs3)o2)cc1 (configuration not stated),48.6 (active)
2,O=C(COC(=O)/C=C/c1cccc(Cl)c1)NCCc1ccccc1,inactive
3,CC(C)(C)N(Cc1ccccc1)C(=O)c1ccncc1,inactive
4,Cc1ccnc(N2CCCC(C(=O)NC3CC3)C2)n1 (configuration not stated),inactive
5,CN(C)C(=O)N=NC(=O)N(C)C,inactive
6,CN(C)Cc1ccc(F)cc1Sc1cc(Cl)ccc1Cl,inactive
7,COC1=C/C(=C/c2c(N)n3nc(CC(=O)N4CCOCC4)sc3nc2=O)C=CC1=O,34.8 (active)
8,COc1ccc(Cl)cc1C(=O)NNC(=S)NC(=O)/C=C/c1ccco1,51.7 (active)
9,CCOC(=O)c1[nH]c2ccc(C)cc2c1N=C(C)N(C)C,44.7 (active)
10,COc1cccc(COC(=O)C2CCN(S(=O)(=O)c3ccc(Cl)cc3)CC2)c1OC,inactive
11,CCCCN(C(=O)CCNC(=O)NC12CC3CC(CC(C3)C1)C2)c1c(N)n(CCCC)c(=O)[nH]c1=O,inactive
12,CC1=NN(c2ccccc2)C(=O)C1C(=O)c1ccc([N+](=O)[O-])cc1 (configuration not stated),inactive
13,Cc1ccc(C(=O)C(C)OC(=O)Cc2n[nH]c(=O)c3ccccc23)cc1C (configuration not stated),inactive
14,NS(=O)(=O)c1ccc(NC(=O)COC(=O)C2(c3ccc(F)cc3)CCCC2)cc1,inactive
15,CCCc1[nH]nc2c1C(c1ccc(Br)s1)C(C#N)=C(N)O2 (configuration not stated),26.9 (active)
16,COc1ccc(C2c3ccc(O)cc3Oc3ncn(CCCO)c(=N)c32)cc1OC (configuration not stated),inactive
17,CC(=O)OC(C)C[N+](C)(C)C (configuration not stated),119 (active)
18,CN(C)Cc1c(C#N)c2ccccc2n1C,inactive
19,CC(=O)N/C(=C/c1ccc(Cl)cc1)C(=O)NCCc1c[nH]c2ccccc12,inactive
20,CCN(CC)S(=O)(=O)c1ccc(N2CCCC2)c(NS(=O)(=O)c2cccs2)c1,inactive
21,Cc1nn(CC2CC2)c(=O)n1N(C)c1ncc(C(F)(F)F)cc1Cl,inactive
22,O=C1Cc2ccccc2Sc2ccc(Cl)cc21,28.3 (active)

row,SMILES,B-score
1,COc1ccc(C(=O)NC(=S)NNC(=O)c2c(-c3ccccc3)noc2C)cc1,123 (active)
2,O=C(N/N=C/c1cc(Br)c(O)c([N+](=O)[O-])c1)C(O)(c1ccccc1)c1ccccc1,inactive
3,COc1ccc(N2CC(C)Cn3c2nc2c3c(=O)n(Cc3ccccc3F)c(=O)n2C)c(OC)c1 (configuration not stated),inactive
4,CC(=O)Nc1ccc(NC(=O)CS(=O)(=O)c2cn(CC(=O)N3CCCCC3)c3ccccc23)cc1,inactive
5,OCCN(Cc1ccccc1)Cc1ccc(Cl)cc1,inactive
6,CCOC(=O)CNC(=O)/C(=C\c1ccc(F)cc1)NC(=O)c1ccccc1,inactive
7,CN(C)c1ccc(/C=C2\NC(=S)N(Cc3ccccc3)C2=O)cc1,49.1 (active)
8,NC1=NC(=O)C2(COC(c3ccccc3Cl)OC2)S1 (configuration not stated),inactive
9,CCCCN1C(=O)/C(=C/C=C2/C=Cc3ccccc3N2CC)SC1=S,inactive
10,CS(=O)(=O)N(CC(=O)N1CCCCCC1)c1cccc(Cl)c1Cl,inactive
11,CCOc1ccc(C(c2c(C)[nH][nH]c2=O)c2c(C)[nH][nH]c2=O)cc1OCC,inactive
12,C#CCOCCOCCOCCNc1nc(N2CCN(C(=O)CCCCCCCCCCNC(=O)Cn3cc(CCCCCN)nn3)CC2)nc(N2CCN(C(=O)CCCCCCCCCCNC(=O)[C@H](CO)n3cc(CCCSC)nn3)CC2)n1,inactive
13,CCCc1nc2c(c(=O)c3ccccc3n2C)c(=O)n1-c1cc(C)cc(C)c1,inactive
14,COc1ccc(OC)c(C(=O)c2coc3ccc(OC)cc23)c1,inactive
15,Cc1cc(OCCOc2cccc3cccnc23)c(C)cc1Cl,inactive
16,Cc1ccc(NS(=O)(=O)c2cccs2)cc1S(=O)(=O)N1CCCCCC1,inactive
17,CCCc1nc(N2CCN(C)CC2)c2sc(=S)n(-c3ccccc3)c2n1,inactive
18,CN(CCc1ccccn1)C(=O)c1ccc(OC2CCN(CCc3ccccc3)CC2)cc1,inactive
19,COc1cc(SC#N)ccc1N=Cc1c(C)[nH]n(-c2ccc(C)cc2)c1=O,inactive
20,Cc1nc2sc(C(=O)c3ccccc3)c(N)c2c2c1CCCC2,inactive
21,CN(c1ccccc1)c1ccc(/C=c2\s/c(=C(/C#N)C(=O)C(C)(C)C)n(Cc3ccco3)c2=O)cc1,193 (active)
22,CCCNC(=S)N1CCC(NC(=O)c2ccc(OC)cc2)CC1,inactive

row,SMILES,B-score
1,O=C(Nc1cccc(Cl)c1)Nc1ccccc1NS(=O)(=O)c1cccs1,inactive
2,COCCNC(=O)C1CCN(C(=O)C2CC(=O)N(c3ccc(C)cc3)C2)CC1 (configuration not stated),inactive
3,COc1ccc(/C=C(\NC(=O)c2ccccc2)C(=O)NCCN2CCOCC2)cc1OC,inactive
4,COc1ccc(NC(=O)CC2C(=O)NC3CCCCC3N2C(=O)c2ccc(F)cc2)cc1 (configuration not stated),inactive
5,c1ccc2c(CSCc3nc4ccccc4[nH]3)cccc2c1,inactive
6,COc1ccc(-c2cc(C(=O)NC(Cc3c[nH]c4ccccc34)C(=O)O)c(C)o2)cc1OC (configuration not stated),inactive
7,Cc1ccc(NC2(C#N)C(=O)Nc3ccccc32)cc1 (configuration not stated),45 (active)
8,CCNc1nc(-c2cc3ccccc3o2)cs1,inactive
9,COC(=O)C1=C(C(=O)OC)C(c2cc([N+](=O)[O-])ccc2O)c2sc(=O)[nH]c2S1 (configuration not stated),inactive
10,CCOC(=O)CCc1c(C)c(C#N)c2[nH]c3ccccc3n2c1=O,inactive
11,COc1ccc(-n2nc(C(=O)NCC(=O)N3CCC(C(N)=O)CC3)c3ccccc3c2=O)cc1OC,inactive
12,CC(=O)c1c(O)cc2n(c1=O)-c1ccc(Cl)cc1C2(C)C,inactive
13,COC(=O)c1ccc(NC(=O)CN(c2ccc(C)cc2)S(=O)(=O)c2c(C)n[nH]c2C)cc1,inactive
14,O=C(CN1C(=O)NC2(CCCCC2)C1=O)NCCc1c[nH]c2ccccc12,inactive
15,CCn1c(CC(=O)Nc2ccccc2)nnc1SCC(=O)N1CCOCC1,inactive
16,N=C(N)SCc1cccc2ccccc12,36.5 (active)
17,C#CCOCCOCCOCCNc1nc(N2CCN(C(=O)CCCCCCCCCCNC(=O)[C@H](CCCCN)n3cc(C)nn3)CC2)nc(N2CCN(C(=O)CCCCCCCCCCNC(=O)[C@H](CO)n3cc(CCCSC)nn3)CC2)n1,29.2 (active)
18,CCCCN1C(N)=NC[C@@H]1Cc1ccccc1,inactive
19,O=C(Nc1cccc(F)c1)c1coc(=O)c(Br)c1,inactive
20,COc1ccc(C2(O)C(=O)Nc3ccccc32)cc1 (configuration not stated),inactive
21,COc1ccc(OCCCC(=O)OC(C)C(=O)Nc2ccccc2[N+](=O)[O-])cc1 (configuration not stated),inactive
22,O=C(CCN1CCc2ccccc2C(O)(c2ccccc2)C1)c1ccc2c(c1)OCCO2 (configuration not stated),29.6 (active)

row,SMILES,B-score
1,Cc1ccc(-n2[nH]c(C)c(/C=N/N3C(=O)c4cccc5cccc(c45)C3=O)c2=O)cc1,104 (active)
2,CCC1(c2ccccc2)NC(=O)N(CC(=O)c2ccc3c(c2)OCO3)C1=O (configuration not stated),inactive
3,CC1CCCCC1NC(=O)CN1CCC(O)(c2ccc3c(c2)OCO3)CC1 (configuration not stated),inactive
4,CCc1noc(C)c1C(=O)Nc1nc(-c2ccccc2)cs1,inactive
5,COc1ccccc1CCNS(=O)(=O)c1cn(C)nc1C,inactive
6,O=C(N/C(=C/c1ccc(Cl)cc1)C(=O)N1CCCCC1)c1ccco1,inactive
7,CC(=O)N1c2ccccc2N(Cc2ccc([N+](=O)[O-])cc2)C(=O)C1(C)C,inactive
8,C#CCOc1ccc(/C=C2/C(=O)NN(c3ccccc3)C2=O)cc1OC,inactive
9,CCOC(=O)C1CCN(C(=O)C2(NC(=O)Nc3cccc(F)c3)CCCCC2)CC1,inactive
10,COC(=O)Cn1cc(/C=C/[N+](=O)[O-])c2ccccc21,31.6 (active)
11,C=CCO/N=C/C1=C(O)C(C(=O)OC)C(C)(C)CC1=O (configuration not stated),inactive
12,CC1CCCN(S(=O)(=O)c2ccc(C(=O)Nc3nnc(-c4ccncc4)o3)cc2)C1 (configuration not stated),inactive
13,CCS(=O)(=O)n1nc(-c2ccccc2)nc1SCc1ccccc1,27.5 (active)
14,N#C/C(=C/c1ccc(N2CCCCC2)o1)C(=O)NCCc1c[nH]c2ccccc12,37.2 (active)
15,CCOc1ccc(C(C)C)cc1S(=O)(=O)n1nc(C)cc1C,inactive
16,CN(c1cccc(NC(=O)Nc2ccc(Cl)cc2)c1)S(C)(=O)=O,inactive
17,N/C(=N\OC(=O)CCCC(=O)O)c1ncc(C(F)(F)F)cc1Cl,inactive
18,CS(=O)(=O)c1sc(C(=O)NC(=S)Nc2ccc(OC(F)(F)F)cc2)c2c1C=CCC2,inactive
19,Cc1nc2ccccn2c(=O)c1NC(=O)c1cccs1,inactive
20,CCCCCOc1ccc(CSC2=NCCN2)cc1[N+](=O)[O-],inactive
21,Cc1onc(-c2c(Cl)cccc2Cl)c1C(=O)NNC(=O)c1c(-c2c(Cl)cccc2Cl)noc1C,inactive
22,CCOC(=O)/C(=N\Nc1ccccc1[N+](=O)[O-])c1csc(Nc2ccccc2)n1,inactive

row,SMILES,B-score
1,COc1cccc(CN(C)CC(O)COC(c2ccccc2)c2ccccc2C)c1 (configuration not stated),inactive
2,c1ccc(-n2cccc2)c(N2CCCCC2)c1,inactive
3,COc1ccc(-c2ccnc(SCC(=O)N3CCOCC3)n2)cc1,inactive
4,CCOC(=O)c1cc2cc(C)ccc2[nH]1,inactive
5,CC(C)CC(=O)NC(=S)NNC(=O)c1cccc([N+](=O)[O-])c1,70.6 (active)
6,COCCCNC(=O)CN1C(=O)CSc2ccc(S(=O)(=O)N3CCOCC3)cc21,inactive
7,COc1ccc2[nH]cc(CCN3C(=O)c4ccc(C(=O)O)cc4C3=O)c2c1,inactive
8,Cc1ccc(NC(=O)c2ccn(C(=O)Nc3ccccc3)n2)c(C)c1,inactive
9,C=CCn1c(=NC(=O)c2cccs2)sc2cc(NC(C)=O)ccc21,inactive
10,Cc1sc2ncn(CC(=O)NCCN(C)C)c(=O)c2c1S(=O)(=O)N1CCC(C)CC1,inactive
11,O=C1Nc2cc(C(=O)N3CCN(c4ccc(F)cc4)CC3)ccc2NC1CSCc1cccc(F)c1 (configuration not stated),28.7 (active)
12,O=C1C(=O)N(CC2COc3ccccc3O2)c2ccccc21 (configuration not stated),56 (active)
13,CCCCN(C)CCCNC(=O)c1cc(-c2cccs2)nc2ccccc12,inactive
14,CCN(CC)C(=O)CSC(Nc1cccc(F)c1)=C(C#N)C#N,39.4 (active)
15,C=CCC1=C/C(=C\c2c(N)n3nc(CC(=O)N4CCOCC4)sc3nc2=O)C=C(OC)C1=O,inactive
16,COc1cc(CO)ccc1OCC(=O)Nc1cccc2ccccc12,inactive
17,CCOc1ccc(/C=C/C(=O)N(CC)CC(=O)NCc2cccs2)cc1OC,inactive
18,Cc1nnsc1C(=O)N/N=C/c1ccccc1Cl,inactive
19,Cc1cc(C)cc(C(=O)NC(=S)Nc2ccc3[nH]c(=O)[nH]c3c2)c1,inactive
